Activity calls are given as the source filed them. The rule behind the calls is not given here.

Data set [1] addresses T1, Nuclear factor erythroid 2-related factor 2 (Homo sapiens) (UniProt Q16236).
T1 sequence (whole entry): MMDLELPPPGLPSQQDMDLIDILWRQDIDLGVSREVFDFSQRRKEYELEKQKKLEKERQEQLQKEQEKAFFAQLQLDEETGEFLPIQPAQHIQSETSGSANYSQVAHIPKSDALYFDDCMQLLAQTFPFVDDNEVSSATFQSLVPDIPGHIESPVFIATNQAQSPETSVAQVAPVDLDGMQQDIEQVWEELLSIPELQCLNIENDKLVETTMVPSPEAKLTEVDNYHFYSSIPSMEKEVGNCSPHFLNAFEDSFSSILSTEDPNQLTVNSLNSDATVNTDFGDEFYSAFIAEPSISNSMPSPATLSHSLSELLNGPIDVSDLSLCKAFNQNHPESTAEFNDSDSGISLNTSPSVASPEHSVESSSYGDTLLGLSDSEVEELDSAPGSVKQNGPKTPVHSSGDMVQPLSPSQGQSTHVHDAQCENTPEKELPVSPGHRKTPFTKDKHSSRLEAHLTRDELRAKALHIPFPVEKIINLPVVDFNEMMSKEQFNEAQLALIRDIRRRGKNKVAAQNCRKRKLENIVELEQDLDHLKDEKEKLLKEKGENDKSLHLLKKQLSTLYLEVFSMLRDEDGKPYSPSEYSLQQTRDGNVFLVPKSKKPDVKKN
Description: Activation of Nrf2 in human HepG2 cells assessed as increase in nuclear Nrf2 expression level at 5 uM after 1 to 6 hrs by Western blot analysis. The class given is cell-based. An outline of the steps:
(§1)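 HepG2 cells (2×10^6/well) treated at the indicated concentrations and times. Whole-cell lysates, or nuclear and cytoplasmic fractions, are prepared and quantified by BCA. Samples are run at 40 μg/lane on 12% SDS-PAGE, transferred to nitrocellulose, probed with specific antibodies and HRP secondary (1/5000), and detected by ECL. Where used, LY294002 (15 μM), SP600125 (25 μM) or DTT (400 μM) is added 1 h before compound.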
For orientation: Immunoblotting shows a protein as a band on a membrane.

The target of data set [2] is T1, Nuclear factor erythroid 2-related factor 2 (Homo sapiens). The data set is described as follows: Activation of Nrf2 in human HepG2 cells assessed as increase in Nrf2 expression level after 3 hrs by Western blot analysis. The class given is cell-based. Put shortly:
as §1

Data set [3] concerns the target T2, Keap1/Nrf2 (Homo sapiens) (UniProt Q16236+Q14145). The data set is described as follows: Inhibition of Keap1/Nrf2 interaction in human HepG2 cells assessed as increase in Nrf2 expression level after 3 hrs in presence of DTT for 1 hr prior to compound treatment by Western blot analysis. The class given is cell-based. An outline of the steps: as §1
The target in data set [4] is T1, Nuclear factor erythroid 2-related factor 2 (Homo sapiens). Description: Activation of Nrf2 in human HepG2 cells assessed as increase in HO-1 expression level after 3 hrs by Western blot analysis. The class given is cell-based. An outline of the steps:
as §1

Data set [5] has the same target. Description: Activation of Nrf2 in human HepG2 cells assessed as increase in HO-1 expression level at 5 uM by Western blot analysis. The class given is cell-based. The following applies: TDE = time-dependent effect. Put shortly:
as §1

Data set [6] has the same target. The data set is described as follows: Activation of Nrf2 in human HepG2 cells assessed as increase in GCLC expression level after 3 hrs by Western blot analysis. The format is cell-based. Put shortly:
as §1

For data set [7] the target is unchanged. The data set is described as follows: Activation of Nrf2 in human HepG2 cells assessed as cytoprotection against t-BHP-induced oxidative cell death at 5 uM incubated for 24 hrs followed by compound removal with subsequent incubation with 900 uM of t-BHP for 6 hrs in presence of 400 uM metal ion chelator EDTA for 1 hr prior to compound treatment by MTT assay. The class given is cell-based. For orientation: Tetrazolium dyes change colour on reduction, which living cells bring about.

For data set [8] the target is unchanged. Description: Activation of Nrf2 in human HepG2 cells assessed as cytoprotection against t-BHP-induced oxidative cell death incubated for 24 hrs followed by compound removal with subsequent incubation with 900 uM of t-BHP for 6 hrs by MTT assay. The class given is cell-based. An outline of the steps:
(§2)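 HepG2 cells (5×10^3/well) seeded and grown 24 h in 1640 medium with 10% FBS at 37 °C and 5% CO2. Compound is added for 24 h, then removed, and cells are challenged with 900 μM t-BHP for 6 h at 37 °C. MTT (0.5 mg/mL) is added for 4 h, formazan dissolved in DMSO, and absorbance read at 570 nm. Where used, inhibitors are added 1 h before compound. Mean ± SD of three independent experiments.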

The nature of data set [9]: Stability of the compound in PBS at 40 uM at pH 7.4 at 25 degC measured for 30 mins by UV-Vis spectrophotometric analysis. The class given is physicochemical. Conditions: buffer, pH 7.4, 0.5 h. Put shortly: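 Compound at 40 μM in PBS (pH 7.4) at 25 °C. UV-visible absorption spectra recorded every 2 min for 30 min against blanks of solution plus DMSO.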
In data set [10] the target is T1, Nuclear factor erythroid 2-related factor 2 (Homo sapiens). Description: Activation of Nrf2 in human HepG2 cells assessed as increase in GCLC expression level after 24 hrs by Western blot analysis. The format is cell-based. An outline of the steps:
as §1

Data set [11] shares this target. Description: Activation of Nrf2 in human HepG2 cells assessed as increase in nuclear Nrf2 expression level at 5 uM after 12 hrs by Western blot analysis. The format is cell-based. Put shortly: as §1
Data set [12] has the same target. Description: Activation of Nrf2 in human HepG2 cells assessed as cytoprotection against t-BHP-induced oxidative cell death at 5 uM incubated for 24 hrs followed by compound removal with subsequent incubation with 900 uM of t-BHP for 6 hrs in presence of 3 uM HO-1 inhibitor ZnPP for 1 hr prior to compound treatment by MTT assay. The format is cell-based. Put shortly:
as §2

The target of data set [13] is Kelch-like ECH-associated protein 1 (Homo sapiens) (UniProt Q14145). Description: Induction of keap1-dependent Nrf2 stabilization in human HepG2 cells assessed as prolonged half life of Nrf2 at 5 uM pretreated for 3 hrs followed by coincubation with 5 ug/ml cycloheximide for 24 hrs by Western blot analysis relative to control. The class given is cell-based. Put shortly: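 HepG2 cells pretreated with or without 5 μM compound for 3 h, then given 5 μg/mL cycloheximide for the indicated periods (up to 24 h). Total lysates are immunoblotted for Nrf2. Half-life is obtained by fitting a single-phase decay model.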

The target of data set [14] is T2, Keap1/Nrf2 (Homo sapiens). Description: Inhibition of Keap1/Nrf2 interaction in human HepG2 cells assessed as decrease in Keap1 expression level after 3 hrs in presence of DTT for 1 hr prior to compound treatment by Western blot analysis. The class given is cell-based. Put shortly:
as §1

Data set [15] is filed under the species Homo sapiens. The data set is described as follows: Induction of ERK phosphorylation in human HepG2 cells at 5 uM after 15 to 120 mins by Western blot analysis. The format is cell-based. Put shortly:
as §1

For data set [16], the target named is RAC-alpha serine/threonine-protein kinase (Homo sapiens) (UniProt P31749). Description: Induction of Akt phosphorylation in human HepG2 cells at 5 uM by Western blot analysis. Conditions: TDE = time-dependent effect. The class given is cell-based. An outline of the steps:
as §1

Data set [17] addresses c-Jun N-terminal kinase, JNK (Homo sapiens) (UniProt P45983+P53779+P45984). Description: Induction of JNK phosphorylation in human HepG2 cells at 5 uM by Western blot analysis. Conditions: TDE = time-dependent effect. The class given is cell-based. Put shortly:
as §1

Data set [18] has as its target T1, Nuclear factor erythroid 2-related factor 2 (Homo sapiens). Description: Activation of Nrf2 in human HepG2 cells assessed as increase in GCLM expression level after 24 hrs by Western blot analysis. The format is cell-based. An outline of the steps:
as §1

For data set [19] the target is unchanged. Description: Activation of Nrf2 in human HepG2 cells assessed as cytoprotection against t-BHP-induced oxidative cell death at 5 uM incubated for 24 hrs followed by compound removal with subsequent incubation with 900 uM of t-BHP for 6 hrs in presence of 100 nM Nrf2 inhibitor TRG for 1 hr prior to compound treatment by MTT assay. The class given is cell-based. Put shortly:
as §2

T2 sequence (Q14145 whole entry, looked up, one chain of several): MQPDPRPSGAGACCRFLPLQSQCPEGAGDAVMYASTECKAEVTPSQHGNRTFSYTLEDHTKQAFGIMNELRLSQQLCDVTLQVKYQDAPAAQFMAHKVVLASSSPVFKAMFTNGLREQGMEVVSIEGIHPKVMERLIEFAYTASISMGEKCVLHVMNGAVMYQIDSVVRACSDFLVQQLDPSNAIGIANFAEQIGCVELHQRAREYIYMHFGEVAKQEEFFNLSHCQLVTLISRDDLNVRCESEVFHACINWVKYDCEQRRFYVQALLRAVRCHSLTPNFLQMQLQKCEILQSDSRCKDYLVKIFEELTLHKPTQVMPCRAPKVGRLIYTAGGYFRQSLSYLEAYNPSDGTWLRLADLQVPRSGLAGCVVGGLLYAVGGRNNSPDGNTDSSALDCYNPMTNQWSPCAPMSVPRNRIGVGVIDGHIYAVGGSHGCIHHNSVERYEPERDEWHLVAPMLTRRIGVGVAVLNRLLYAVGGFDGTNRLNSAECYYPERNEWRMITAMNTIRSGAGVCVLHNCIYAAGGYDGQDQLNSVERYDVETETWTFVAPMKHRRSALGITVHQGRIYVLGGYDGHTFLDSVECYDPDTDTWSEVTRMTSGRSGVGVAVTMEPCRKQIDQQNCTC
Kelch-like ECH-associated protein 1 (Homo sapiens), sequence (Q14145 whole entry): as the sequence (Q14145 whole entry, looked up, one chain of several) above
RAC-alpha serine/threonine-protein kinase (Homo sapiens), sequence (P31749 whole entry): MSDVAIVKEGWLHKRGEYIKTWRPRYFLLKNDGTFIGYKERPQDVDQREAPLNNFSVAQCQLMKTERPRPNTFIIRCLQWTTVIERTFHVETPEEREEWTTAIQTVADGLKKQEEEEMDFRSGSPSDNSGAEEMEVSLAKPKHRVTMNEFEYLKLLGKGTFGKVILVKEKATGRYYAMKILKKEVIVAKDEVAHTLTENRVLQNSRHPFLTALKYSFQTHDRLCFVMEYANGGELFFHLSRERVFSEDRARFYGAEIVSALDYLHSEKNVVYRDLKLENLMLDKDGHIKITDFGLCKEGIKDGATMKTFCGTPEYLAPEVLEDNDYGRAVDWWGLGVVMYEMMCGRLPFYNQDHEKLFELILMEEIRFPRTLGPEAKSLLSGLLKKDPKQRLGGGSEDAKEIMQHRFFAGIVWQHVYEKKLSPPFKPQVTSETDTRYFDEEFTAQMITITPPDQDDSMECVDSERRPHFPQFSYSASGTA

In the case of `CC(C)(C(=O)/C=C/c1ccc(O)c(O)c1)C(=O)/C=C/c1ccc(O)c(O)c1`, the outcome in data set [1], in [2], in data set [4] and in [6] was Active. The inhibition result in data set [3] and in data set [14] was “inactive” each time. In addition, the Activity entry is “Tde” in [5]; “Dose-dependent effect” in data set [8]; “Dose-dependent effect” in data set [10]; “Tde” in data set [16]; “Tde” in data set [17]; “Dose-dependent effect” in data set [18]. Moreover, the result in [7], in data set [11], in data set [12], in data set [15] and in [19] was inactive. Also, the Stability result in data set [9] was “Stable”. Besides, the fold change (FC) in [13] worked out at 2.6.

These data come from ChEMBL document CHEMBL4020714, “Design, synthesis, and evaluation of curcumin derivatives as Nrf2 activators and cytoprotectors against oxidative death” (Eur J Med Chem, 2017).
